Data on eight compounds can be found in article PMC4176373 (Nucleic Acids Research, 2014).

In one data set the target is mouse eIF4E(28–217) (Mus musculus, UniProt P63073). Conditions: 50 mM HEPES/KOH (pH 7.2), 100 mM KCl, 20°C; cited from earlier work.
Data set [1] concerns human immature dendritic cells (hiDCs). The experiment in a line: Luciferase expression from 5′-capped mRNAs in dendritic cells. Particulars: luciferase mRNA capped with the analog, electroporated into hiDCs. The format is cell-based. The method in brief: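 Luciferase mRNA made by T7 in vitro transcription with the cap dinucleotide added co-transcriptionally; plasmid DNA digested and RNA purified. Capped mRNA electroporated into human immature dendritic cells. Luciferase activity read at 2, 4, 8, 24, 48 and 72 h, in duplicate, and normalised to cell number. Time of maximal expression derived by spline interpolation of the time course.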

Data set [2] has as its target T1, hDcpS (Homo sapiens, UniProt Q96C86).
T1 sequence (Q96C86 1-337): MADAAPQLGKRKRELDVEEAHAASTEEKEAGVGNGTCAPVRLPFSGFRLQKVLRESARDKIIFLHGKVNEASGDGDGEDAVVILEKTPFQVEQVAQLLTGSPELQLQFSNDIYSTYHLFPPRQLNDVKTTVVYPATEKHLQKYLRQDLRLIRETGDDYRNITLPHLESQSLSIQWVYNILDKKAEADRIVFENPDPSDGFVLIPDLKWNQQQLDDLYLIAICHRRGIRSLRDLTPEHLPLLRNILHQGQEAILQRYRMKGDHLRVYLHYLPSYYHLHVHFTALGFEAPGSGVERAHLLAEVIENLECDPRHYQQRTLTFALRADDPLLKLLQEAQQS
Particulars: pH 7.6, 20°C; cited from earlier work.

For data set [3], the target named is T2, CeDcpS (Caenorhabditis elegans, UniProt G5EFS4).
T2 sequence (G5EFS4 1-311): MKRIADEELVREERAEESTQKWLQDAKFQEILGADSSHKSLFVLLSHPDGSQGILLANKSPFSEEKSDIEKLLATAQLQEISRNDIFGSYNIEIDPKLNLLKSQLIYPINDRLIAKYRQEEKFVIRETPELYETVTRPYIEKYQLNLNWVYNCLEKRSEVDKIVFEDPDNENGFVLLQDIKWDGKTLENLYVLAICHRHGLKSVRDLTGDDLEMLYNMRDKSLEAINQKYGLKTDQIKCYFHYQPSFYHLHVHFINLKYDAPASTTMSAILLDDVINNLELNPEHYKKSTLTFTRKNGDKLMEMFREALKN
Particulars: pH 7.6, 20°C; cited from earlier work.

Another data set can be described thus: Stacking measurements. It is filed as physicochemical. Particulars: 0.1 M phosphate buffer, pH 5.2, 20°C; from fluorescence intensity of 7-methylguanosine; mean ± SD. The method in brief:
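Dinucleotide fluorescence intensity compared with m⁷GMP (7-methylguanosine fluorophore) in phosphate buffer, pH 5.2, at 20 °C. Stacked fraction calculated as (F_m7GMP − F_cap)/F_m7GMP, since stacking partially quenches 7-methylguanosine fluorescence. Values given as mean ± SD.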

Data set [4] deals with T1, hDcpS. The experiment in a line: HPLC-based assay of DcpS-mediated hydrolysis, Assay 2. It is filed as biochemical. Particulars: DcpS 200 nM, cap analog 15 μM, pH 7.6, 20 °C.
Data set [5] addresses T2, CeDcpS. The experiment in a line: HPLC-based assay of DcpS-mediated hydrolysis, Assay 2. The format is biochemical. Particulars: DcpS 200 nM, cap analog 15 μM, pH 7.6, 20 °C. The method in brief:
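Substrate at 15 µM sits 10 min at 20°C in 50 mM Tris HCl, 200 mM KCl, 0.5 mM EDTA, 1 mM DTT (final pH 7.6) before enzyme is added to 0.2 μM. Aliquots are heat-stopped at 97°C for 2.5 min at 10 and 90 min. Analysis is RP HPLC (methanol 0–30% in 0.1 M KH₂PO₄), reading A260 and fluorescence (ex 280/em 337 nm). Output is x = % substrate hydrolysed, with the substrate peak multiplied by 1.1. CeDcpS was E. coli-expressed and Ni-NTA-purified.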

mouse eIF4E(28–217), sequence (P63073 28-217): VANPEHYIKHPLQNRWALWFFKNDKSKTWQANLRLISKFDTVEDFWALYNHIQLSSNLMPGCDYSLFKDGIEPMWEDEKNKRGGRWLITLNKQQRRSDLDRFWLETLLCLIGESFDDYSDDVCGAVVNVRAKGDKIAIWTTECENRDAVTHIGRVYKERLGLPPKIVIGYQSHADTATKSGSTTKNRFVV

As to `CO[C@@H]1[C@H](O)[C@@H](COP(=O)(O)OP(=O)([O-])OP(=O)(O)OC[C@H]2O[C@@H](n3cnc4c(=O)[nH]c(N)nc43)[C@H](O)[C@@H]2O)O[C@H]1n1c[n+](C)c2c(O)nc(N)nc21` [m2^7,2′-OGpppG], the “KAS (equilibrium association constant) for eIF4E” value (shortened to “KAS … for eIF4E”) on mouse eIF4E(28–217) was 10.8 ± 0.3 µM⁻¹.

Consider `CO[C@H]1[C@@H](O)[C@H]([n+]2cn(C)c3c(=O)[nH]c(N)nc32)O[C@@H]1COP(=O)([O-])OP(=O)(O)OP(=O)(O)OC[C@H]1O[C@@H](n2cnc3c(=O)[nH]c(N)nc32)[C@H](O)[C@@H]1O` [m2^7,3′-OGpppG], for which, in data set [1], the “Time of max. (time point of maximal protein expression, functional RNA stability)” value came to 11.45 ± 0.07 h.

For `C[n+]1cn([C@@H]2O[C@H](COP(=O)(O)OP(=O)(O)O)[C@@H](O)[C@H]2O)c2nc(N)[nH]c(=O)c21` [m^7GDP, 7-methylguanosine diphosphate], the “KAS for hDcpS” value on hDcpS [2] is reported as 114 ± 8^b μM^−1. In addition, the “KAS for CeDcpS” value at CeDcpS [3] is given as 97 ± 12^c μM^−1.

In the case of `C[n+]1cn([C@@H]2O[C@H](COP(=O)(O)CP(=O)(O)OP(=O)(O)OC[C@H]3O[C@@H](n4cnc5c(=O)[nH]c(N)nc54)[C@H](O)[C@@H]3O)[C@@H](O)[C@H]2O)c2nc(N)[nH]c(=O)c21` [m^7GpCH2ppG], at hDcpS [2], the “KAS for hDcpS” value was 234 ± 14^e μM^−1. For the same compound, the “KAS for CeDcpS” value on CeDcpS [3] was 8.6 ± 0.4^c μM^−1.

Turning to `C[n+]1cn([C@@H]2O[C@H](COP(=O)([O-])NP(=O)(O)OP(=O)(O)OC[C@H]3O[C@@H](n4cnc5c(=O)[nH]c(N)nc54)[C@H](O)[C@@H]3O)[C@@H](O)[C@H]2O)c2nc(N)[nH]c(=O)c21.N.N` [m^7GpNHppG], at hDcpS [2], the “KAS for hDcpS” value was 218 ± 24^d μM^−1. Further, the “KAS for CeDcpS” value on CeDcpS [3] is reported as 66 ± 9^c μM^−1.

For the compound `C[n+]1cn([C@@H]2O[C@H](COP(=O)(O)OP(O)(=S)OP(=O)(O)OC[C@H]3O[C@@H](n4cnc5c(=O)[nH]c(N)nc54)[C@H](O)[C@@H]3O)[C@@H](O)[C@H]2O)c2nc(N)[nH]c(=O)c21` (some centres unmarked) [m^7GppSpG D1], the “% of stacked conformation” value in the data set “Stacking measurements” was determined as 61.8 ± 0.7%. The “Percent of cleavage, x (%) hDcpS 10 min” value at hDcpS [4] (reaction time 10 min) stood at 100%. Further, the “Percent of cleavage, x (%) hDcpS 90 min” value on hDcpS [4] (reaction time 90 min) is recorded as 100%. For the same compound, the “Percent of cleavage, x (%) CeDcpS 10 min” value on CeDcpS [5] (reaction time 10 min) is listed as 100%. For the same compound, the “Percent of cleavage, x (%) CeDcpS 90 min” value on CeDcpS [5] (reaction time 90 min) is reported as 100%. The “KAS … for eIF4E” value on mouse eIF4E(28–217) was 45.0 ± 1.1 µM⁻¹.

Regarding `C[n+]1cn(C2OC(COP(=O)(O)OP(O)(=S)OP(=O)(O)OCC3OC(n4cnc5c(=O)[nH]c(N)nc54)C(O)C3O)C(O)C2O)c2nc(N)[nH]c(=O)c21` (centres unmarked) [m^7GppSpG D2], the “% of stacked conformation” value in the data set “Stacking measurements” stood at 60.8 ± 0.2%. Moreover, the “KAS … for eIF4E” value at mouse eIF4E(28–217) was 23.0 ± 0.4 µM⁻¹.

Take `C[n+]1cn([C@@H]2O[C@H](COP(=O)(O)OP(=O)(O)OP(=O)(O)OC[C@H]3O[C@@H](n4c[n+](C)c5c(=O)[nH]c(N)nc54)[C@H](O)[C@@H]3O)[C@@H](O)[C@H]2O)c2nc(N)[nH]c(=O)c21` [m^7Gpppm^7G]: the “KAS … for eIF4E” value at mouse eIF4E(28–217) was 5.0 ± 0.2 µM⁻¹.
